Results taken from ChEMBL document CHEMBL1152203, “New jasmonate analogues as potential anti-inflammatory agents” (Bioorg Med Chem, 2008).
Calls of active or inactive are those of the source. No cut-off for these calls is given here.

Legend:
RAW264.7 [1] = test: Antiinflammatory activity in LPS-stimulated mouse RAW264.7 cells assessed as inhibition of NO production after 24 hrs by Griess reagent method; format: functional, cell-based
In short: (§1)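 RAW264.7 cells at 1.5 × 10^5 cells/mL, pre-incubated 18 h in 24-well plates, then stimulated with LPS (1 µg/mL) alone or with test samples for 24 h. Samples dissolved in EtOH diluted with DMEM, solvent ≤0.1% final. NO in supernatant by Griess reagent (10 min, room temperature, light protected, absorbance 540 nm); IL-6 and TNF-α by ELISA. Mean ± SD.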

RAW264.7 [2] = test: Antiinflammatory activity in LPS-stimulated mouse RAW264.7 cells assessed as inhibition of IL6 production at after 24 hrs by ELISA; format: functional, cell-based; in short: as §1
RAW264.7 [3] = test: Antiinflammatory activity in LPS-stimulated mouse RAW264.7 cells assessed as inhibition of TNFalpha production after 24 hrs by ELISA; format: functional, cell-based; in short: as §1
RAW264.7 [4] = test: Antiinflammatory activity in LPS-stimulated mouse RAW264.7 cells assessed as inhibition of NO production at 25 uM after 24 hrs by Griess reagent method; format: functional, cell-based
In short: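 Test samples at 12.5 and 25.0 µM with LPS (1 µg/mL) on RAW264.7 cells (1.5 × 10^5 cells/mL) for 24 h. NO read by Griess method, IL-6 and TNF-α by ELISA. Means ± SD of triplicate experiments.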

RAW264.7 [5] = test: Antiinflammatory activity in LPS-stimulated mouse RAW264.7 cells assessed as inhibition of NO production at 12.5 uM after 24 hrs by Griess reagent method; format: functional, cell-based; in short: as §1
RAW264.7 [6] = test: Antiinflammatory activity in LPS-stimulated mouse RAW264.7 cells assessed as inhibition of IL6 production at 12.5 uM after 24 hrs by ELISA; format: functional, cell-based; in short: as §1
RAW264.7 [7] = test: Antiinflammatory activity in LPS-stimulated mouse RAW264.7 cells assessed as inhibition of TNFalpha production at 12.5 uM after 24 hrs by ELISA; format: functional, cell-based; in short: as §1
RAW264.7 [8] = test: Antiinflammatory activity in LPS-stimulated mouse RAW264.7 cells assessed as inhibition of NO production at 100 uM after 24 hrs by Griess reagent method; format: functional, cell-based
In short: (§2)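 Conditions used at 50 and 100 µM: RAW264.7 cells (1.5 × 10^5 cells/mL) stimulated with LPS (1 µg/mL) alone or with samples for 24 h. Supernatant NO measured by Griess reagent, absorbance 540 nm; IL-6 and TNF-α by ELISA. Means ± SD of duplicate experiments; blank and LPS-only controls.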

RAW264.7 [9] = test: Antiinflammatory activity in LPS-stimulated mouse RAW264.7 cells assessed as inhibition of NO production at 50 uM after 24 hrs by Griess reagent method; format: functional, cell-based; in short: as §2
RAW264.7 [10] = test: Antiinflammatory activity in LPS-stimulated mouse RAW264.7 cells assessed as inhibition of IL6 production at 50 uM after 24 hrs by ELISA; format: functional, cell-based; in short: as §1
RAW264.7 [11] = test: Antiinflammatory activity in LPS-stimulated mouse RAW264.7 cells assessed as inhibition of TNFalpha production at 50 uM after 24 hrs by ELISA; format: functional, cell-based; in short: as §2
RAW264.7 [12] = test: Cytotoxicity against LPS-stimulated mouse RAW264.7 cells at 100 uM after 24 hrs by MTT assay; format: cell-based; conditions: raw264.7, 24 h
In short: (§3)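 Viability of RAW264.7 cells (1.5 × 10^5 cells/mL) after 24 h exposure to LPS (1 µg/mL) plus test sample, by MTT. MTT added for 4 h, formazan dissolved in DMSO, absorbance 540 nm. Means ± SD of duplicate (50, 100 µM) or triplicate (other concentrations) experiments.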

RAW264.7 [13] = test: Cytotoxicity against LPS-stimulated mouse RAW264.7 cells at 50 uM after 24 hrs by MTT assay; format: cell-based; conditions: raw264.7, 24 h; in short: as §3
RAW264.7 [14] = test: Cytotoxicity against LPS-stimulated mouse RAW264.7 cells at 12.5 uM after 24 hrs by MTT assay; format: cell-based; conditions: raw264.7, 24 h; in short: as §3
RAW264.7 [15] = test: Cytotoxicity against LPS-stimulated mouse RAW264.7 cells at 25 uM after 24 hrs by MTT assay; format: cell-based; conditions: raw264.7, 24 h; in short: as §3
RAW264.7 [16] = test: Antiinflammatory activity in LPS-stimulated mouse RAW264.7 cells assessed as inhibition of NO production at 3.12 uM after 24 hrs by Griess reagent method; format: functional, cell-based
In short: (§4)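 NO series at 3.12, 6.25 and 12.5 µM: RAW264.7 cells (1.5 × 10^5 cells/mL) co-treated with LPS (1 µg/mL) for 24 h; nitrite by Griess reagent. Means ± SD of triplicate experiments.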

RAW264.7 [17] = test: Antiinflammatory activity in LPS-stimulated mouse RAW264.7 cells assessed as inhibition of NO production at 6.25 uM after 24 hrs by Griess reagent method; format: functional, cell-based; in short: as §4
RAW264.7 [18] = test: Cytotoxicity against LPS-stimulated mouse RAW264.7 cells at 3.12 uM after 24 hrs by MTT assay; format: cell-based; conditions: raw264.7, 24 h; in short: as §3
RAW264.7 [19] = test: Cytotoxicity against LPS-stimulated mouse RAW264.7 cells at 6.25 uM after 24 hrs by MTT assay; format: cell-based; conditions: raw264.7, 24 h; in short: as §3
RAW264.7 [20] = test: Antiinflammatory activity in LPS-stimulated mouse RAW264.7 cells assessed as inhibition of NO production at 10 uM after 24 hrs by Griess reagent method; format: functional, cell-based
In short: (§5)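 Samples and prostaglandin references tested at 10 and 30 µM alongside LPS (1 µg/mL) in RAW264.7 cells (1.5 × 10^5 cells/mL), 24 h; NO by Griess reagent. Triplicate experiments, means ± SD.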

RAW264.7 [21] = test: Antiinflammatory activity in LPS-stimulated mouse RAW264.7 cells assessed as inhibition of NO production at 30 uM after 24 hrs by Griess reagent method; format: functional, cell-based; in short: as §5
RAW264.7 [22] = test: Cytotoxicity against LPS-stimulated mouse RAW264.7 cells at 10 uM after 24 hrs by MTT assay; format: cell-based; conditions: raw264.7, 24 h; in short: as §3

Compound	Activity (RAW264.7 [1])	Activity (RAW264.7 [2])	Activity (RAW264.7 [3])	Activity (RAW264.7 [4])	Activity (RAW264.7 [5])	Activity (RAW264.7 [6])	Activity (RAW264.7 [7])	further results
CC/C=C\CC1C(=O)C=CC1CC(=O)NC(C)C (configuration not stated)	Dose-dependent effect	Dose-dependent effect	Dose-dependent effect	Active	Active	Active	Active	
CC/C=C\CC1C(=O)C(C(=O)OC)=CC1CC(=O)OC (configuration not stated)								Activity (RAW264.7 [8]): Active; Activity (RAW264.7 [9]): Active; Activity (RAW264.7 [10]): Active; Activity (RAW264.7 [11]): Active; Activity (RAW264.7 [12]): Toxic; Activity (RAW264.7 [13]): Toxic
CCCCCC1C(=O)C=CC1CC(=O)NCCO (configuration not stated)	Dose-dependent effect	Dose-dependent effect	Dose-dependent effect	Active	Active	Active	Active	
CC/C=C\CC1C(=O)CCC1CC(=O)OC (configuration not stated) [METHYL JASMONATE]								Activity (RAW264.7 [8]): Active; Activity (RAW264.7 [9]): Active; Activity (RAW264.7 [10]): Active; Activity (RAW264.7 [11]): Active; Activity (RAW264.7 [12]): Toxic; Activity (RAW264.7 [13]): Toxic
CC/C=C\CC1C(=O)C(I)=CC1CC(=O)OC (configuration not stated)	Dose-dependent effect	Dose-dependent effect	Dose-dependent effect					
CC/C=C\CC1C(=O)C(Cl)=CC1CC(=O)O (configuration not stated)	Dose-dependent effect	Dose-dependent effect	Dose-dependent effect	Active	Active	Active	Active	
CC/C=C\CC1C(=O)C(C#N)=CC1CC(=O)OC (configuration not stated)								Activity (RAW264.7 [8]): Active; Activity (RAW264.7 [9]): Active; Activity (RAW264.7 [10]): Active; Activity (RAW264.7 [11]): Active; Activity (RAW264.7 [12]): Toxic; Activity (RAW264.7 [13]): Toxic
CCCCCC1C(=O)C=CC1CC(=O)O (configuration not stated)	Dose-dependent effect	Dose-dependent effect	Dose-dependent effect	Active	Active	Active	Active	
CCCCCC1C(=O)C=CC1CC(=O)OC (configuration not stated)	Dose-dependent effect	Dose-dependent effect	Dose-dependent effect					
CC/C=C\CC1C(=O)C=CC1CC(=O)O (configuration not stated)	Dose-dependent effect	Dose-dependent effect	Dose-dependent effect	Active	Active	Active	Active	
CCCCCC1C(=O)C(Br)=CC1CC(=O)OC (configuration not stated)	Dose-dependent effect	Dose-dependent effect	Dose-dependent effect					Activity (RAW264.7 [14]): Toxic; Activity (RAW264.7 [15]): Toxic; Activity (RAW264.7 [16]): Active; Activity (RAW264.7 [17]): Active; Activity (RAW264.7 [18]): Non-toxic; Activity (RAW264.7 [19]): Non-toxic; Activity (RAW264.7 [20]): Active; Activity (RAW264.7 [21]): Active; Activity (RAW264.7 [22]): Toxic
CC/C=C\CC1C(=O)C=CC1CC(=O)NCCO (configuration not stated)	Dose-dependent effect	Dose-dependent effect	Dose-dependent effect	Active	Active	Active	Active	
CCCCCC1C(=O)C(I)=CC1CC(=O)OC (configuration not stated)	Dose-dependent effect	Dose-dependent effect	Dose-dependent effect					
CC/C=C\CC1C(=O)C(Cl)=CC1CC(=O)OC (configuration not stated)	Dose-dependent effect	Dose-dependent effect	Dose-dependent effect	Active				Activity (RAW264.7 [20]): Active; Activity (RAW264.7 [21]): Active
CC/C=C\CC1C(=O)C=CC1CC(=O)OC (configuration not stated)	Dose-dependent effect	Dose-dependent effect	Dose-dependent effect	Active	Active	Active	Active	Activity (RAW264.7 [8]): Active; Activity (RAW264.7 [9]): Active; Activity (RAW264.7 [10]): Active; Activity (RAW264.7 [11]): Active; Activity (RAW264.7 [12]): Toxic; Activity (RAW264.7 [13]): Toxic
CCCCCC1C(=O)C=CC1CC(=O)NC(C)C (configuration not stated)	Dose-dependent effect	Dose-dependent effect	Dose-dependent effect	Active	Active	Active	Active	
CCCCCC1C(=O)C(Cl)=CC1CC(=O)OC (configuration not stated)	Dose-dependent effect	Dose-dependent effect	Dose-dependent effect	Active				Activity (RAW264.7 [20]): Active; Activity (RAW264.7 [21]): Active
CC/C=C\CC1C(=O)C(Br)=CC1CC(=O)OC (configuration not stated)	Dose-dependent effect	Dose-dependent effect	Dose-dependent effect					Activity (RAW264.7 [14]): Toxic; Activity (RAW264.7 [15]): Toxic; Activity (RAW264.7 [16]): Active; Activity (RAW264.7 [17]): Active; Activity (RAW264.7 [18]): Non-toxic; Activity (RAW264.7 [19]): Non-toxic; Activity (RAW264.7 [20]): Active; Activity (RAW264.7 [21]): Active; Activity (RAW264.7 [22]): Toxic
CCCCCC1C(=O)C(Cl)=CC1CC(=O)O (configuration not stated)	Dose-dependent effect	Dose-dependent effect	Dose-dependent effect	Active	Active	Active	Active	
